Measurements: ChEMBL document CHEMBL2069227, “Cycloartane-type triterpenes from the leaves of Homonoia riparia with VEGF-induced angiogenesis inhibitory activity” (J Nat Prod, 2012)
Active and inactive are the calls of the source. The calls are words filed in the database; no cut-off is given here.

Tests used:
[1] = system: Rattus norvegicus; test: Inhibition of VEGF-induced vascular permeability in intradermally dosed Sprague-Dawley rat assessed as reduction in extravasation of Evans blue dye by Miles assay; format: functional, organism-based
How it was run: (§1)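 Male Sprague–Dawley rats (250–300 g) were anesthetized and shaved, then re-anesthetized 2–3 days later and given 150 μL 1% Evans blue i.v. After 15 min, 15 μL was injected intradermally: VEGF (100 ng/mL), compound (1, 5 or 10 μg/mL) in PBS, or PBS alone. Skin was dissected after 1 h, dye eluted with formamide at 56 °C, and OD read at 620 nm. n = 3 at 10 μg/mL.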

[2] = system: Rattus norvegicus; test: Inhibition of VEGF-induced vascular permeability in intradermally dosed Sprague-Dawley rat assessed as reduction in extravasation of Evans blue dye at 10 ug/ml by Miles assay; format: functional; how it was run: as §1
[3] = system: HUVEC; test: Inhibition of VEGF-induced angiogenesis in HUVECs assessed as reduction in capillary-like tube formation on matrigel at 25 uM incubated for 6 hrs by fluorescence microscopy; format: functional; settings: Homo sapiens
How it was run: (§2)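 HUVECs were cultured to the supplier's standard protocol. 5 × 10^4 cells were plated on basement membrane extract in medium with VEGF (10 ng/mL), with or without compound, and incubated 6 h. Cells were stained with 2 μM Calcein AM in PBS for 30 min. Tubes were imaged by fluorescence microscopy and quantified by image analysis against untreated cultures. Means ± SD, n = 3.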

[4] = system: HUVEC; test: Toxicity in HUVECs at 25 uM; format: cell-based; settings: human
[5] = system: HUVEC; test: Toxicity in HUVECs at 12.5 uM; format: cell-based; settings: human
[6] = system: HUVEC; test: Inhibition of VEGF-induced angiogenesis in HUVECs assessed as reduction in capillary-like tube formation on matrigel at 12.5 uM incubated for 6 hrs by fluorescence microscopy; format: functional; settings: Homo sapiens; how it was run: as §2

Structure (SMILES): C=C(CC[C@@H](C)[C@H]1CC[C@@]2(C)[C@@H]3[C@@H](O)[C@@H](O)[C@H]4C(C)(C)[C@@H](O[C@@H]5OC[C@@H](O)[C@H](O)[C@H]5O)CC[C@@]45C[C@@]35CC[C@]12C)C(C)C (relative stereo)
- inhibition [1]: inactive

Structure (SMILES): C=C(CC[C@@H](C)[C@H]1[C@@H](O)C[C@@]2(C)[C@@H]3[C@@H](O)C[C@H]4C(C)(C)[C@@H](O[C@@H]5OC[C@@H](O)[C@H](O)[C@H]5O)CC[C@@]45C[C@@]35CC[C@]12C)C(C)C
- inhibition [1]: Dose-dependent effect

Structure (SMILES): C=C(CC[C@@H](C)[C@H]1CC[C@@]2(C)[C@@H]3[C@@H](O)[C@@H](O)[C@H]4C(C)(C)[C@@H](O)CC[C@@]45C[C@@]35CC[C@]12C)C(C)C
- inhibition [1]: inactive

Structure (SMILES): C=C(CC[C@@H](C)[C@H]1[C@@H](O)C[C@@]2(C)[C@@H]3C[C@@H](O)[C@H]4C(C)(C)[C@@H](O)CC[C@@]45C[C@@]35CC[C@]12C)C(C)C (relative stereo)
- inhibition [1]: inactive

Structure (SMILES): C=C(CC[C@@H](C)[C@H]1[C@@H](O)C[C@@]2(C)[C@@H]3[C@@H](O)[C@@H](O)[C@H]4C(C)(C)[C@@H](O[C@@H]5OC[C@@H](O)[C@H](O)[C@H]5O)CC[C@@]45C[C@@]35CC[C@]12C)C(C)C
- inhibition [1]: Dose-dependent effect
- inhibition (INH) [2]: 64%
- inhibition at 25 µM [3]: 59.5%
- Activity [4]: Non-toxic
- Activity [5]: Non-toxic
- inhibition at 12.5 µM [6]: 28.5%

Structure (SMILES): C=C(CC[C@@H](C)[C@H]1[C@@H](O)C[C@@]2(C)[C@@H]3C[C@@H](O)[C@H]4C(C)(C)[C@@H](O[C@@H]5OC[C@@H](O)[C@H](O)[C@H]5O)CC[C@@]45C[C@@]35CC[C@]12C)C(C)C (relative stereo)
- inhibition [1]: Dose-dependent effect
